Measured values gathered from unrelated publications.
Compare with care: the assays were run in different laboratories.
Target: Mitogen-activated protein kinase 13 (MAPK13, Homo sapiens, UniProt O15264)
Sequence (O15264 1-365, as in one of the studies): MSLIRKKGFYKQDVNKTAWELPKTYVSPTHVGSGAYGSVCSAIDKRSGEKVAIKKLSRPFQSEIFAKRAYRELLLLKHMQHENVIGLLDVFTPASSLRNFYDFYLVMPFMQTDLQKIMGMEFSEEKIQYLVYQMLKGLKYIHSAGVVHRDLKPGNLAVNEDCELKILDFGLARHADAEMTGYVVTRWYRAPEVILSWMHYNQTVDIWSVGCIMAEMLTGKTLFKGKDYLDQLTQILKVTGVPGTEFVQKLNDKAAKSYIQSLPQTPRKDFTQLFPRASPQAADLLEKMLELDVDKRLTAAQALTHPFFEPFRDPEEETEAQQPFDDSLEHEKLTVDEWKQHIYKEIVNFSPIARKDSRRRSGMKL

`Nc1nc(Nc2ccccc2)sc1C(=O)c1c(F)cccc1F` has a remaining activity of 62% (enzyme activity; inhibitor; 10 µM).
`N#Cc1ccc(Nc2ccc3[nH]c(=O)[nH]c3c2)c(Cl)c1` has a remaining binding of 100% (cell-free assay; competition with immobilised ligand; 1 µM).
`CC1(C)NC(=O)c2[nH]c3c(Cl)c(Cl)ccc3c2C1C#N` (centres unmarked) has a ΔTm of 0.9 °C (thermal stability; DSF; 10 µM).
For `CO[C@H]1CC[C@H](CNc2ccc(S(=O)(=O)NC(=O)c3ccc(N4CCN(CC5=C(c6ccc(Cl)cc6)CC(C)(C)CC5)CC4)cc3Oc3cnc4[nH]ccc4c3)cc2[N+](=O)[O-])CC1`, the remaining binding was 96% (cell-free assay; competition with immobilised ligand; 1 µM).
For `CCOc1cc(-c2nncn2C)ccc1Nc1ncc2cc(C)nc(NCC(C)(C)C)c2n1`, the inhibition was < 15% (enzyme activity; inhibitor; FRET; 1 µM).
`CN(C)C1CCN(CC#Cc2nn(C3CCCC3)c3nc(NCc4ccccc4)ncc23)C1` (centres unmarked) gave an inhibition of 1% (enzyme activity; inhibitor; FRET; 0.1 µM).
`CCCOc1ccc(OC)c(F)c1C(=O)c1ccc(C(=O)N[C@@H]2CNC[C@H]2NC(=O)c2ccc3[nH]ncc3c2)cc1` has a remaining activity of 93% (enzyme activity; inhibitor; 10 µM).
`COc1cc(-c2cc(-c3ccc(N4CCNCC4)cc3)cnc2C)cc(OC)c1OC` gave an inhibition of 1% (enzyme activity; inhibitor; 1 µM).
For `Cn1c2c(Cl)c(Cl)ccc2c2cc(N)[nH]c(=O)c21`, the ΔTm was 0.5 °C (thermal stability; DSF; 10 µM).
The remaining binding of `O=C(NS(=O)(=O)c1ccc(NCC2CCOCC2)c([N+](=O)[O-])c1)c1ccc(N2CCN(Cc3ccc(C(F)(F)F)cc3-c3ccc(Cl)cc3)CC2)cc1Oc1cnc2[nH]ccc2c1` is reported as 99% (cell-free assay; competition with immobilised ligand; 1 µM).
`CCN1CCC2(CC1)NC(=O)c1c(c3ccc(Cl)c(Cl)c3n1C)C2C#N` (racemic) gave a ΔTm of 0.6 °C (thermal stability; DSF; 10 µM).
For `O=C(Nc1cnn(-c2csc(C(=O)NC3COC3)c2)c1)Nc1c(F)cccc1Cl`, the remaining activity was 98.4% (enzyme activity; inhibitor; 5 µM).
`COc1cc(Cl)c(C(=O)N[C@@H](CN[C@H]2CC[C@@H](N)CC2)Cc2ccc(C#N)cc2)cc1-c1ccc(CN[C@H](C)c2ccc(C)cc2)o1` gave a remaining activity of 101% (enzyme activity; inhibitor; 1 µM).
`Cc1ccc(NC(=O)c2ccc(CN3CCN(C)CC3)cc2)cc1Nc1nc(-c2cccnc2)cs1` gave a remaining signal of 101% (cell-free assay; 0.5 µM).
`O=C(NCc1ncc(C(F)(F)F)cc1Cl)c1ccc2c(c1)C1(CCS(=O)(=O)CC1)[C@@H](C1CC1)N2S(=O)(=O)c1ccc(F)cc1` gave a remaining binding of 86% (cell-free assay; competition with immobilised ligand; 1 µM).
With `CCN(CC)CCNC(=O)c1c(C)[nH]c(/C=C2\C(=O)Nc3ccc(F)cc32)c1C` the inhibition was -5% (enzyme activity; inhibitor; 10 µM).
The remaining binding of `CC1=C(C#N)[C@@H](c2ccc3[nH]nc(C)c3c2)C(C#N)=C(c2ccc(Cl)cc2)N1` is reported as 100% (cell-free assay; competition with immobilised ligand; 1 µM).
`Cc1ccc(NC(=O)c2ccc(C)c(C(F)(F)F)c2)cc1C#Cc1nn(C2CCC(O)CC2)c2ncnc(N)c12` (centres unmarked) gave a remaining signal of 80% (cell-free assay; 10 µM).
With `Cc1nccc(COC(=O)N2C[C@@H]3[C@@H](CNC(=O)c4ccc5[nH]nnc5c4)[C@@H]3C2)n1` the remaining binding was 98% (cell-free assay; competition with immobilised ligand; 1 µM).
`Oc1cccc(-c2nc(N3CCOCC3)c3oc4ncccc4c3n2)c1` has a remaining activity of 84% (enzyme activity; inhibitor; 10 µM).
